# Yeast life ext: compounds extending yeast replicative lifespan, primary screen, S. cerevisiae, OD615; S. cerevisiae growth with nicotinamide; deaD strain in restrictive glucose medium; AID 775, 2007; inhibition of the nicotinamide effect, % at 10 µM; 0.68% of 130,000 active;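 active = inhibition above a set limit, placed 3 SD over the median of all compounds, cut at about 26% in these data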;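 note: 0% = nicotinamide-treated wells and 100% = cells grown without nicotinamide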
#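 Assay system: engineered S. cerevisiae DeaD replicative-lifespan strain, galactose-grown log-phase cells; medium: restrictive CSMM-D dextrose medium; also added: nicotinamide, 1.5 mM, co-present with compound; schedule: 48 h compound exposure at 30 °C, humidified; detection: absorbance at 615 nm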
# Yeast growth inh: growth inhibitors of yeast BB579 in restrictive medium, primary screen, yeast lifespan-shortening project, S. cerevisiae; inhibition, % at 10 µM; OD615, 48 h; 0.51% of 140,000 active;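 active = inhibition above a set limit, 3 SD over the mean compound inhibition, cut at about 44% in these data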
#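 System: Saccharomyces cerevisiae DeaD strain BB579, replicative lifespan model yeast. Buffer or medium: restrictive glucose-based CSMM-D medium. Doses: one dose, 10 µM compound with 0.25% DMSO. Timing: 4 h preincubation and 48 h exposure at 30 °C. Detection: turbidity as optical density at 615 nm. Benchmarks: amphotericin B 10 µg/mL, positive.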
# Efa HMGR inh: inhibitors of E. faecalis class II HMGR, primary screen, biochemical, Enterococcus faecalis; HMG-CoA reductase (Enterococcus faecalis, mvaE); purified E. faecalis HMGR, NADPH absorbance 340 nm kinetic; inhibition, % at 10 µM; 0.41% of 190,000 active;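 active = inhibition above a set limit, the median over all tested compounds plus 3 SD, cut at about 9.5% in these data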;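 note: enzyme runs in reverse so mevalonate oxidation gives rising NADPH absorbance; 0% = complete reaction with DMSO and 100% = background rate lacking mevalonate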
# sdo1 growth: growth rescue of sdo1-depleted yeast, primary screen, S. cerevisiae, bone marrow failure model; S. cerevisiae sdo1-depleted JHY4D growth rescue, OD600 30 h; stronger effect = higher value; pdr5 snq2 efflux-pump mutant strain; z-score at 10 µM; 0.21% of 140,000 active; AID 817, 2007;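 active = z-score above 3 at both the 24 hr and the 30 hr optical density reads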;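 note: z-score against mean and SD of all compound wells on the same plate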
# sdo1 rescue conf: SDO1-depleted yeast growth rescue, concentration-response, diseases of bone marrow failure, JHY4D, OD600. shares compounds with sdo1 growth. S. cerevisiae JHY4D (SDO1-depleted) growth rescue, 30 h; stronger effect = higher value; efflux-deficient strain, SNQ2 and PDR5 mutated. OD recovery (no concentration beside the values). 44% of 440 active;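 active = yeast growth recovered at 30 hours, either rising with dose fitted slope above 0.001 or with average optical density gain above 0.07, some results past the limit were not filed as active; inactive = growth falling with dose or no effect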;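 note: gain in OD600 from 0 h to 30 h averaged across all seven doses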
# An asterisk follows results filed as active; · = not tested or not shown. Sampled rows, rich in hits. Any-hit rate of the full collection: about 1.3%.
SMILES,Yeast life ext,Yeast growth inh,Efa HMGR inh,sdo1 growth,others
CC(=O)Nc1nc(CCl)cs1,·,·,2,·,
Cc1cc(C)cc(N2C(=O)NC(=O)/C(=C\C=C\c3ccco3)C2=O)c1,28*,-13,-5,-0.72,
Cc1cc(C=C2C(=O)N(C)C(=S)N(C)C2=O)c(C)n1-c1cccnc1,51*,13,-3,-0.55,
CCCCCc1nc2c(c(=O)c3ccccc3n2C)c(=O)n1C1CCCCCC1,34*,15,-5,-2,
CC(C)Oc1cccc(NC(=O)c2cccn(Cc3ccc4c(c3)OC(F)(F)O4)c2=O)c1,-4,-74,14*,-1.6,
Cc1c2ccncc2c(C)c2c1[nH]c1ccccc12,-8,100*,·,-1.8,
COc1ccc(-c2[nH]ncc2CNC(C)Cc2cccc(C)n2)cc1F (centres undefined),·,·,2,·,
Nc1ccccc1C(=O)OCC(=O)N1CCc2ccccc21,-5,-20,2,-0.26,
CC[N+](CC)(CC#CCO)CC#Cc1ccccc1,·,·,-1,·,
COc1ccc(C[C@@H]2c3cc(O)c(OC)cc3CCN2C)cc1O,2,-42,20*,-0.12,
CCCCC(CC)CNCC(O)c1ccccc1 (centres undefined),·,·,15*,·,
NCCCCCC(=O)OC1N=C(c2ccccc2Cl)c2cc(Br)ccc2NC1=O (centres undefined),·,·,-1,·,
Cc1ccc(N2C(=O)NC(=O)/C(=C/C=C/c3ccco3)C2=O)cc1,27*,-26,-8,0.63,
Cc1cc(/C=C2/C(=O)NC(=O)N(C)C2=O)c(C)n1-c1ccccc1,·,·,1,·,
O=C1CN=C(c2ccc(Br)cc2)c2c(sc3c2CCCC3)N1CCN1CCCCC1,·,·,5,·,
CCCCN1C(=O)/C(=C\c2ccco2)C(=O)N(CCc2ccccc2)C1=O,24,-35,-1,10*,sdo1 rescue conf=0.066
CCN1C(=O)C(=Cc2ccc(C)s2)C(=O)N(CC)C1=S,66*,-19,-1,-1.7,
COP(=O)(OC)C(NS(=O)(=O)c1ccccc1)C(Cl)(Cl)Cl (centres undefined),·,·,-2,·,
O=C1NC(=O)N(CCC2=CCCCC2)C(=O)/C1=C/c1ccc(O)cc1,41*,-40,0,0.45,
CNC(=O)Oc1ccc(-c2cn3cc(Cl)ccc3n2)cc1,-5,-20,-7,1.1,
COC(=O)C1=C(N)Oc2cc(C)oc(=O)c2C12C(=O)Nc1ccccc12 (centres undefined),·,·,-1,·,
CCCCNC(=S)N1CCn2cccc2C1c1cccnc1 (centres undefined),·,·,11*,·,
O=C(O)[C@@H]1C[C@H]1[C@@H](NP(=O)(c1ccccc1)c1ccccc1)c1ccccc1,5,-53,21*,0.3,
CC(C)CCCn1c(O)c(/C=C2/C=CC=N2)c(=O)[nH]c1=O,2,-9,-6,-0.51,
CCN(CC)C(=O)c1ccc(N2C(=O)C3CC=C(Cl)CC3C2=O)cc1 (centres undefined),26*,-2,1,0.06,
SMILES,Yeast life ext,Yeast growth inh,Efa HMGR inh,sdo1 growth,others
CNC(=O)Oc1cccc(-c2cn3cc(OC(=O)NC)ccc3n2)c1,-3,51*,2,-2,
O=C(Nc1cccc(C(F)(F)F)c1)c1cccn(Cc2ccc3c(c2)OC(F)(F)O3)c1=O,-13,-72,1,-1.2,
O=C(COc1ccccc1)c1cn(Cc2ccccc2)c2ccccc12,0,-25,1,0.04,
CN(C)C1(c2nnnn2CCOC(=O)Nc2ccc(Cl)cc2)CCCCC1,66*,-12,-1,-1.1,
Cc1cccc(N/N=C(\C(N)=O)C2=NC(C)(C)Cc3ccccc32)c1,-6,-36,-7,-1.7,
O=C1NC(=S)N(c2ccccc2F)C(=O)/C1=C\c1cccs1,6,73*,0,-1.2,
COc1ccc(C(=O)C(C)(C)NO)cc1,9,52*,1,1.6,
Nc1c(C(=O)NCCc2ccccc2)c2nc3ccccc3nc2n1CCN1CCOCC1,-35,99*,2,-1.9,
COc1cc(/C=C2\C(=O)NC(=O)N(CCc3ccc(F)cc3)C2=O)ccc1O,12,2,-3,-0.14,
COc1ccc(C(=O)C(Cc2ccccc2)N(C)C)cc1 (centres undefined),-18,-31,-12,0.58,
CC(C)n1c(=O)c(C=Nc2cccc([N+](=O)[O-])c2)c(O)n(CCc2ccccc2)c1=O,4,-18,4,0.15,
CNC(=S)N1CC2CC(C1)c1cccc(=O)n1C2 (centres undefined),·,·,-1,·,
CC1CCC(NCC(O)c2ccccc2)CC1 (centres undefined),-2,-7,0,0.53,
COc1ccc(/C=C2\C(=O)NC(=O)N(CCC3=CCCCC3)C2=O)c(OC)c1,19,-21,-3,1.4,
Cc1ccc(C(=O)c2cc(Br)ccc2N)cc1,·,·,-1,·,
Cn1c(=O)cc(SCC(=O)N2CCC3(CC2)OCCO3)c2ccccc21,-2,4,-1,3.4*,sdo1 rescue conf=0.071*
CC(=O)NC(Cc1ccc(N(CCCl)CCCl)cc1)C(=O)O (centres undefined),·,2,-6,1.7,
O=C(NCCN1CCCCC1)c1ccc(Cl)nc1Cl,·,·,0,·,
Fc1ccc(Cn2nnnc2C(c2ccc(F)cc2)N2CC=C(c3ccc(F)cc3)CC2)cc1 (centres undefined),-3,-15,0,-0.06,
C=CCN(c1ccc(C(=O)N(CC)CC)cc1)S(C)(=O)=O,·,-12,-10,2.1,
N#CSCC(=O)N1c2ccccc2CCc2ccccc21,43*,-51,-8,-1.2,
Cc1cc(C=C2C(=O)NC(=S)NC2=O)c(C)n1-c1ccc2c(c1)OCO2,39*,-39,-4,-1.6,
CN1C2CCC1/C(=C/c1ccccn1)C(=O)/C2=C\c1ccccn1,37*,-31,-2,-1.2,
CC(C)c1ccc(N2C(=O)NC(=O)/C(=C/C=C/c3ccco3)C2=O)cc1,11,-21,-5,-1.2,
CCc1ccc(C(=O)C23CN4CN(CN(C4)C2)C3)cc1,·,-35,12*,-0.38,
SMILES,Yeast life ext,Yeast growth inh,Efa HMGR inh,sdo1 growth,others
CN=C(SCc1cc2c(cc1Cl)OCO2)c1c(O)n(C)c(=O)n(C)c1=O,56*,18,0,0.36,
CCOc1ccc(/C=C2/C(=O)NC(=O)N(CCc3ccc(F)cc3)C2=O)cc1,49*,-13,-1,0.11,
Cn1c(=O)cc(OCC(=O)N2CCC3(CC2)OCCO3)c2ccccc21,-12,-39,-2,0.93,
CC(=O)CC(=O)C1C(=O)N(C)C(=O)N(C)C1=O,·,·,11*,·,
O=C(O)CCCc1ccc(N(CCCl)CCCl)cc1,27*,-23,-6,-0.09,
COC(=O)[C@H]1C[C@@H]1[C@H](NP(=O)(c1ccccc1)c1ccccc1)c1ccccc1,8,-37,-3,-1.3,
Cc1c(C(c2ccc(O)cc2)c2c(O)c3ccccc3oc2=O)c(=O)n(-c2ccccc2)n1C (centres undefined),3,-28,-1,3.4*,sdo1 rescue conf=0.039
COc1ccc(C(=O)C23CN4CN(CN(C4)C2)C3)cc1,·,·,1,·,

# Source: PubChem BioAssay
